Measured values taken from ChEMBL document CHEMBL1134782, “Synthesis of 1-benzyl-3-(5'-hydroxymethyl-2'-furyl)indazole analogues as novel antiplatelet agents” (J Med Chem, 2001).

Key:
[1] = Inhibition of platelet aggregation induced by PAF (2 ng/mL); format: functional
Procedure, shortened: (§1)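 Platelets were preincubated with test compound at 37 °C for 1 min. Values are mean ± SE from three to six separations. Aspirin served as positive control.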

[2] = Inhibition of platelet aggregation induced by thrombin (0.1 unit/ml); format: functional; procedure, shortened: as §1
[3] = Inhibition of platelet aggregation induced by AA (100 uM); format: functional; procedure, shortened: as §1
[4] = Inhibition of platelet aggregation induced by Collagen (10 uM); format: functional; details: in the assay text read “10 ug/mL” for “10 uM”; procedure, shortened: as §1
[5] = inhibition of platelet aggregation induced by PAF (2 ng/mL); format: functional; procedure, shortened: as §1
[6] = target: T1, Soluble guanylate cyclase (Homo sapiens) (UniProt Q02153+O75343+P33402+Q02108); assay: sGC activation was determined in the presence of [alpha-32P]GTP at a concentration of 82 uM; format: protein-complex assay
Procedure, shortened: (§2)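 Soluble guanylate cyclase source was the supernatant fraction of platelet homogenate. It was incubated with [α-32P]GTP and 82 μM test compound at 37 °C for 10 min. Activity was expressed as pmol cGMP/min/mg protein.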

[7] = Inhibition of platelet aggregation induced by Collagen (10 ug/mL)
[8] = target: T2, cGMP-specific 3',5'-cyclic phosphodiesterase (Homo sapiens, UniProt O76074); assay: (§3) Inhibition of PDE5 from platelets
Procedure, shortened: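 PDE activity fraction incubated with [3H]cGMP as substrate and a range of test-compound concentrations at 37 °C for 10 min. […] IBMX served as positive control.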

[9] = target: T2, cGMP-specific 3',5'-cyclic phosphodiesterase; assay: as §3; remark: listed apart in the source
Procedure, shortened: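 PDE activity fraction incubated with [3H]cGMP as substrate and a range of test-compound concentrations at 37 °C for 10 min. IBMX served as positive control.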

[10] = target: T1, Soluble guanylate cyclase (Homo sapiens); assay: […] was determined in the presence of [alpha-32P]GTP at a concentration of 82 uM; format: protein-complex assay; procedure, shortened: as §2

IC50 [1] | IC50 [2] | IC50 [3] | IC50 [4] | IC50 [5] | Activity (pM of cGMP (min)-1 (mg of protein)-1) [6] | IC50 [7] | IC50 [8] | IC50 [9] | Activity (pM of cGMP (min)-1 (mg of protein)-1) [10] | Compound
> 270 µM | > 270 µM | 83.7 µM | 75.5 µM |  |  |  |  |  |  | O=C(O)c1ccc(-c2nn(Cc3ccccc3)c3ccccc23)o1
 | > 270 µM | 148 µM | 150 µM | > 270 µM |  |  |  |  |  | O=C(O)c1ccc(-c2nn(Cc3ccccc3)c3cc4c(cc23)OCO4)o1
 | > 270 µM | 150 µM | 140 µM | > 270 µM |  |  |  |  |  | COc1ccc2c(-c3ccc(C(=O)O)o3)nn(Cc3ccccc3)c2c1
 | > 270 µM | 119 µM | 180 µM | > 270 µM |  |  |  |  |  | O=C(O)c1ccc(-c2nn(Cc3ccccc3)c3cc(F)ccc23)o1
 | > 270 µM | 125 µM | 144 µM | > 270 µM |  |  |  |  |  | CCOC(=O)c1cccc(-c2nn(Cc3ccccc3)c3ccccc23)c1
 | > 270 µM | 102 µM | 113 µM | 196 µM |  |  |  |  |  | COCc1ccc(-c2nn(Cc3ccccc3)c3cc4c(cc23)OCO4)o1
> 270 µM | > 270 µM | 64.2 µM | 78.3 µM |  |  |  |  |  |  | COC(=O)c1ccc(-c2nn(Cc3ccccc3)c3cc(C)ccc23)o1
 | 256 µM | 108 µM | 115 µM | 177 µM |  |  |  |  |  | COCc1ccc(-c2nn(Cc3ccccc3)c3cc(OC)ccc23)o1
 | > 270 µM | 101 µM | > 270 µM | > 270 µM |  |  |  |  |  | OCc1ccc(-c2[nH]nc3ccccc23)o1
76.3 µM | 126 µM | 32.4 µM | 59.3 µM |  | 22.1 |  |  |  |  | COCc1ccc(-c2nn(Cc3ccccc3)c3cc(C)ccc23)o1
164 µM | 239 µM | 96.6 µM |  |  |  | 105 µM |  |  |  | OCc1ccc(-c2nn(Cc3ccccc3)c3cc4c(cc23)OCO4)o1
89.2 µM | 168 µM | 49.7 µM | 46.7 µM |  | 39.9 |  |  |  |  | COc1ccc2c(-c3ccc(CO)o3)nn(Cc3ccccc3)c2c1
 |  |  |  |  |  |  | 63 µM |  |  | CC(C)Cn1c(=O)n(C)c(=O)c2[nH]cnc21 [ISOBUTYLMETHYLXANTHINE]
149 µM | > 270 µM | 94 µM |  |  |  | 101 µM |  |  |  | COC(=O)c1ccc(-c2nn(Cc3ccccc3)c3cc(F)ccc23)o1
 | > 270 µM | > 270 µM | > 270 µM | > 270 µM |  |  |  |  |  | O=C(O)c1ccc(-c2nn(-c3ccccc3)c3ccccc23)o1
> 270 µM | > 270 µM | 20 µM | > 270 µM |  |  |  |  |  |  | CC(=O)Oc1ccccc1C(=O)O [ASPIRIN]
164 µM | 29.3 µM | 184 µM | 212 µM |  |  |  |  |  |  | CCOC(=O)c1ccc(-c2nn(Cc3ccccc3)c3ccccc23)cc1

IC50 [1] | IC50 [2] | IC50 [3] | IC50 [4] | IC50 [5] | Activity (pM of cGMP (min)-1 (mg of protein)-1) [6] | IC50 [7] | IC50 [8] | IC50 [9] | Activity (pM of cGMP (min)-1 (mg of protein)-1) [10] | Compound
109 µM | 116 µM | 45.9 µM | 64.1 µM |  | 41.8 |  |  | 3.9 µM |  | COCc1ccc(-c2nn(Cc3ccccc3)c3cc(F)ccc23)o1
 | 260 µM | 136 µM | 168 µM | 254 µM |  |  |  |  |  | COC(=O)c1ccc(-c2nn(Cc3ccccc3)c3cc4c(cc23)OCO4)o1
 | > 270 µM | 156 µM | 148 µM | 235 µM |  |  |  |  |  | O=C(O)c1cccc(-c2nn(Cc3ccccc3)c3ccccc23)c1
174 µM | > 270 µM | 51.3 µM | 98.1 µM |  |  |  |  |  |  | OCc1cccc(-c2nn(Cc3ccccc3)c3ccccc23)c1
55.9 µM | 102 µM | 55.7 µM | 50.4 µM |  | 17.9 |  |  | 63 µM |  | CCN(CC)Cc1ccc(-c2nn(Cc3ccccc3)c3ccccc23)o1
87.3 µM | 173 µM | 54.3 µM | 53.8 µM |  | 44.6 |  |  | 31.9 µM |  | OCc1ccc(-c2nn(Cc3ccccc3)c3ccccc23)o1
 | 39.4 µM | 47.3 µM | 27.5 µM | 39.6 µM |  |  |  | 22.3 µM | 30.9 | Cc1ccc(-c2nn(Cc3ccccc3)c3ccccc23)o1
145 µM | 158 µM | 17.9 µM | 13.7 µM |  | 27.8 |  |  | 36.3 µM |  | OCc1ccc(-c2nn(-c3ccccc3)c3ccccc23)o1
> 270 µM | > 270 µM | 81.1 µM | 162 µM |  |  |  |  |  |  | COC(=O)c1ccc(-c2nn(Cc3ccccc3)c3ccccc23)o1
72 µM | 147 µM | 49.4 µM | 45.9 µM |  | 35.1 |  |  | 8.4 µM |  | Cc1ccc2c(-c3ccc(CO)o3)nn(Cc3ccccc3)c2c1
53.4 µM | 217 µM | 21.7 µM | 25.2 µM |  | 37.2 |  |  | 14 µM |  | OCc1ccc(-c2nn(Cc3ccccc3)c3cc(F)ccc23)o1
 | > 270 µM | 130 µM | 156 µM | 179 µM |  |  |  |  |  | O=C(O)c1ccc(-c2nn(Cc3ccccc3)c3ccccc23)cc1
 | > 270 µM | 150 µM | 182 µM | > 270 µM |  |  |  |  |  | Cc1ccc2c(-c3ccc(C(=O)O)o3)nn(Cc3ccccc3)c2c1
 | 193 µM | 101 µM | 123 µM | 143 µM |  |  |  |  |  | OCc1ccc(-c2nn(Cc3ccccc3)c3ccccc23)cc1
25.5 µM | 143 µM | 8.2 µM | 6.6 µM |  | 32 |  |  | 13.8 µM |  | COCc1ccc(-c2nn(Cc3ccccc3)c3ccccc23)o1
> 270 µM | > 270 µM | 92.3 µM | 157 µM |  |  |  |  |  |  | COC(=O)c1ccc(-c2nn(Cc3ccccc3)c3cc(OC)ccc23)o1
> 270 µM | > 270 µM | 10.6 µM | 18.2 µM |  |  |  |  |  |  | COC(=O)c1ccc(-c2nn(-c3ccccc3)c3ccccc23)o1
